Data from PMC3887510 (Journal of the American Chemical Society, 2013).
“Also recorded” adds a separate entry of the source.

Legend:
[1] = test system: constitutively active AgrC-I receptor mutant; settings: cited from earlier work
[2] = test system: chimeric AgrC-III-IV receptor; experiment: AgrC-III agonism assay; assay type: cell-based, Staphylococcus aureus; settings: S. aureus RN9532 reporter strain
Method in brief: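 Uses an agr-null group-I strain carrying a P3-blaZ reporter plasmid. The chimeric receptor joins the group-III AgrC N-terminal sensor domain to the group-IV AgrC C-terminal histidine kinase domain, followed by the agrA coding sequence. Test peptides were serially diluted from stock to give dose-response data. β-lactamase activity was the read-out (modified literature assay), and EC50 was calculated from the curves.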

[3] = biological target: T1, AgrC-III (Staphylococcus aureus, UniProt O33590); settings: read-out: AgrC-III antagonism IC50 value (CI); S. aureus AH1747 group-III P3-gfp reporter; CI = 95% confidence interval; cited from earlier work
[4] = biological target: T1, AgrC-III; settings: cited from earlier work
[5] = biological target: T1, AgrC-III; experiment: AgrC-III antagonism assay; assay type: cell-based; settings: ratio of IC50 values vs AIP-III D4A

| Substance | mode of action on constitutively active AgrC-I receptor mutant [1] | AgrC-III agonistic activity in words [2] | IC50 [3] [nM] | AgrC-III agonism EC50 value relative to AIP-III ([2]; Figure S-2) | fold less active as AgrC-III inhibitor relative to AIP-I D5A [4] [fold] | fold weaker / reduced AgrC-III inhibitory activity relative to AIP-III D4A [5] [fold] |
| --- | --- | --- | --- | --- | --- | --- |
| G-V-N-A-(C-S-S-L-F) [AIP-II] | inverse agonist | inactivity | 0.532 |  |  |  |
| I-N-(C-A-F-L-L) [AIP-III D4A] |  |  | 0.0506 |  |  |  |
| I-N-(C-D-F-L-L) [AIP-III] | neutral antagonists |  |  |  |  |  |
| I-N-(C-D-F-L-dL) [AIP-III D-L7] |  | agonistic activity; also recorded: able to activate AgrC-III (with analogous activity as AIP-III |  | comparable to AIP-III |  |  |
| Y-S-T-(C-D-F-I-M) [AIP-I] |  | inactivity | 0.522 |  | 10 | 10 |
| Y-S-T-(C-Y-F-I-M) [AIP-IV] | neutral antagonists | inactivity | 0.46 |  |  |  |
